High-throughput results from PubChem BioAssay.
Compounds with a hit are over-represented: about 2.9% of the library has one in this group of screens.
H9c2 TAG inh – inhibitors of triacylglycerol accumulation; AID 651582; inhibition, % at 12.5 µM; 0.66% of 230,000 active; H9c2 cells, Nile Red lipid (TAG) fluorescence; cells loaded with 200 µM oleic acid;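 active = pattern-corrected inhibition of lipid staining of at least 50% with the nuclear-stain viability signal not falling by more than 50%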
Calb FLC – affects C. albicans growth with fluconazole; C. albicans CaCi-2 + fluconazole, Alamar Blue growth, 48 h; growth inhibition, % (concentration not given with the values); 0.57% of 300,000 active; AID 1979;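 active = growth inhibition above about 58% in most replicates, limit read from the data, passing the limit was not always enough; inconclusive = exactly half the replicates above a set limit; inactive = most replicates below a set limit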;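 also: all wells also contain fluconazole at 8 µg/ml as a sub-toxic cotreatment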
MC4R ag barr – agonists of human melanocortin 4 receptor (MC4R) beta-arrestin; U2OS MC4R beta-arrestin complementation, luminescence; percent of melanotan II response, DMSO zero; 0.98% of 360,000 active; activation, % at 8.9 µM; AID 540308; P32245;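 active = activation above a per-plate cutoff, the mean activation of sample wells on that plate plus 3 SD, cut at about 8% in these data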
Target sequence (P32245 whole entry, looked up): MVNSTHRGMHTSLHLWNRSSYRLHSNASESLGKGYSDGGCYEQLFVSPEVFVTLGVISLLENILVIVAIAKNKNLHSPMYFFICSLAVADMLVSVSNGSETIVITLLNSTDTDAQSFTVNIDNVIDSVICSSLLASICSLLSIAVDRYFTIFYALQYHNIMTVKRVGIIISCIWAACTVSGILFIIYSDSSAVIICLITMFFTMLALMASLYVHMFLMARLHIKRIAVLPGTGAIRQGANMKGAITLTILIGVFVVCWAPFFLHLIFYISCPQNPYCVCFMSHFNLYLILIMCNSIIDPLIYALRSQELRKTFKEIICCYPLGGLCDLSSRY
GalR3 antag – antagonists of human GalR3; HEK293 GalR3-CNG cAMP membrane potential fluorescence; galR3 body fused to GalR1 C-terminus; inhibition, % at 3 µM; 0.44% of 360,000 active; AID 651719;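 active = inhibition above the screen-wide average plus 3 SD, cut at about 13% in these data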;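 also: forskolin and galanin both at EC90 stimulate the cells; cAMP rise reported by CNG channel membrane potential dye signal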
Efflux pump mplx – blocks antifungal efflux pumps in multiplex yeast assay; AID 485275; S. cerevisiae Candida pump triplex, Nile Red efflux; inhibition, % at 10 µM; 0.44% of 330,000 active;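 active = plate passing quality check with inhibition over a set limit, or well fluorescence over plate mean plus 4 SD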;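 also: Nile Red retained in pooled yeast measured as flow cytometry median fluorescence; higher means more Nile Red kept so more efflux inhibition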
MC4R antagonist – human MC4R antagonism in cAMP assay; 0.48% of 360,000 active; MC4R-expressing cells, MTII-stimulated cAMP, LANCE TR-FRET; inhibition, % at 6.5 µM;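 active = inhibition above its plate's cutoff, the mean of tested wells on that plate plus 3 SD, cut at about 29% in these data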
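Material: human MC4R-expressing U2OS cells. Probe or stimulus: Melanotan II challenge. Dosing: 6.5 µM single dose. Times: 30-min compound, 1-h challenge, 1-h detection, room temperature. Technique: TR-FRET with Eu-cAMP and labeled anti-cAMP, 671 nm. Replication: singlicate.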
GalR3 antag conf – confirmation of human galanin receptor 3 antagonists | 59% of 1,600 active | HEK293 GalR3 CNG cAMP biosensor, membrane potential fluorescence; galR3 fused to GalR1 carboxy tail; challenged with forskolin and galanin at EC90 | shares compounds with GalR3 antag | inhibition, % at 3 µM | AID 652245;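 active = inhibition above the primary screen's cutoff, the mean inhibition of all screened compounds plus 3 SD, cut at about 13% in these data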
CNG parental – acts as nonspecific agonist in parental HEK-CNG cells | 10% of 1,600 active | AID 652268 | shares compounds with GalR3 antag | activation, % at 3 µM | HEK293-CNG parental cells, cAMP membrane potential fluorescence; normalised: DMSO wells 0%, forskolin wells 100%; in the data active = activation above about 1.3%
Of the large screens only hits and unclear results are named; the others gave an inactive call (follow-up assays come after a bar, where shown).

COn1c(SCc2cccnc2)nc2ccccc2c1=O	none (no result: GalR3 antag) | GalR3 antag conf inactive | CNG parental inactive
CCN(CC(O)c1cccc(O)c1)C(=O)C12CC3CC(CC(C3)C1)C2 (stereo not given)	GalR3 antag 17 (no result: H9c2 TAG inh) | GalR3 antag conf 57 | CNG parental 2.0
CC(=O)c1c(C)[nH]c(C(=O)OCC(=O)Nc2ccc(C)cc2[N+](=O)[O-])c1C	GalR3 antag 13 | GalR3 antag conf 107 | CNG parental inactive
COc1ccc(NC(=O)C2Cc3c(-c4cccc(F)c4)ccnc3O2)cc1OC (stereo not given)	none (no result: Calb FLC, Efflux pump mplx)
O=C(NCc1cccs1)c1ccc(Cl)c(S(=O)(=O)N2CCOCC2)c1	none (no result: Calb FLC, Efflux pump mplx)
CC(=O)Nc1ccc(S(=O)(=O)Oc2ccc(N3C(=O)C4CCCCC4C3=O)cc2)cc1 (stereo not given)	GalR3 antag 42 (no result: H9c2 TAG inh) | GalR3 antag conf 39 | CNG parental inactive
COc1ccc(CCNC(=O)C2(C)CCC(=O)N2Cc2ccc3c(c2)OCO3)cc1OC (stereo not given)	none
C#Cc1cccc(Nc2nc(NCc3ccccc3OC)nc3ccsc23)c1	none (no result: Calb FLC, Efflux pump mplx)
Cc1ccc(CN2C(=O)CSCC2(C)C(=O)NC(C)C)cc1 (stereo not given)	none (no result: H9c2 TAG inh, Calb FLC, MC4R ag barr, Efflux pump mplx, MC4R antagonist)
Cc1ccc(-c2ccc3c(c2)O[C@H](CN(C)C(=O)Nc2ccc(C(F)(F)F)cc2)[C@H](C)CN([C@H](C)CO)S3(=O)=O)cc1	none (no result: H9c2 TAG inh, Calb FLC, MC4R ag barr, Efflux pump mplx, MC4R antagonist)
COc1cc(NC(=O)C(C)(C)C)c(C(=O)OCC(=O)Nc2cc(C)on2)cc1OC	none (no result: Calb FLC, Efflux pump mplx)
COc1ccc(-c2cc(-c3n[nH]c(=S)n3-c3ccccc3OC)[nH]n2)cc1	GalR3 antag 22 (no result: H9c2 TAG inh) | GalR3 antag conf 17 | CNG parental inactive
C#Cc1ccc([C@@H]2C=C(C(=O)Nc3ccccc3)O[C@H](OCC)[C@H]2CCCO)cc1	none (no result: GalR3 antag) | GalR3 antag conf inactive | CNG parental inactive
CCCCCCn1c2c(c(=N)c3c1CCC3)CCC2	GalR3 antag 35 (no result: H9c2 TAG inh) | GalR3 antag conf 21 | CNG parental inactive
COc1cc(C2C3=C(CCCC3=O)Nc3ccc4ncccc4c32)ccc1O (stereo not given)	Calb FLC inconclusive, GalR3 antag 15 (no result: H9c2 TAG inh) | GalR3 antag conf inactive | CNG parental inactive
O=S1(=O)CC(N2CCCC2)CN1Cc1cn(Cc2ccccc2)nn1 (stereo not given)	none (no result: H9c2 TAG inh, Calb FLC, MC4R ag barr, Efflux pump mplx, MC4R antagonist)
O=C(Nc1ccc(Br)cc1F)c1ccncc1	GalR3 antag 22 | GalR3 antag conf 15 | CNG parental inactive
COc1ccc(/C=C/C2=NNC(=O)CC2)cc1	GalR3 antag 15 | GalR3 antag conf inactive | CNG parental inactive
CCOc1ccc(-c2n[nH]c(C)c2-c2ccccc2OC)c(O)c1	none
O=C(Cn1ncc(Cl)c(Cl)c1=O)N1CCOCC1	none (no result: H9c2 TAG inh)
Cc1ccc(-n2ncc3c(SCc4cccnc4)ncnc32)c(C)c1	GalR3 antag 60 (no result: Efflux pump mplx) | GalR3 antag conf 98 | CNG parental inactive
CSCCC(NC(=O)c1ccc(Cl)cc1)C(=O)OCC(=O)N1CCCC1=O (stereo not given)	none (no result: Calb FLC)
O=C(Nc1ccc(-c2nc3ccccc3o2)cc1)c1ccc(N2C(=O)C3C4C=CC(C4)C3C2=O)cc1 (stereo not given)	GalR3 antag 61 (no result: H9c2 TAG inh) | GalR3 antag conf 110 | CNG parental inactive
CCC1CCCCN1S(=O)(=O)c1ccc(NC(=O)c2ccncc2)cc1 (stereo not given)	none
COc1ccc(NC(=O)c2cc(-c3cc(F)ccc3OC(C)C)n[nH]2)cc1OC	none (no result: Calb FLC, Efflux pump mplx)
O=C(O)CNC(=S)N(Cc1ccccc1Cl)C1CCCCC1	GalR3 antag 14 | GalR3 antag conf inactive | CNG parental inactive
COC(=O)c1ccc(N2CCN(CC(=O)c3ccc(-c4ccccc4)cc3)CC2)c([N+](=O)[O-])c1	none (no result: H9c2 TAG inh, GalR3 antag) | GalR3 antag conf inactive | CNG parental inactive
CCCNC(=O)c1cc(C2CCCN(S(=O)(=O)c3cccs3)C2)on1 (stereo not given)	none (no result: Calb FLC, Efflux pump mplx)
